# Experimental data: ChEMBL document CHEMBL1121685, “Development of new mitomycin C and porfiromycin analogues” (J Med Chem, 1981)
# Experiments:
# [1] = test system: Mus musculus; test: Effect of compound on total white blood cell count in BDG1 male mice, after intraperitoneal administration at a dose of 5.03 mg/kg on day 5; type: functional
# Method in brief: (§1)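 Single ip dose given on day 0 to BDG₁ male mice. Total white blood cell count measured on days 3, 5 and 7, expressed as % change from control. Highest dose was at the LD₅₀, or at twice the optimal dose where so footnoted. Significance reported at p ≤ 0.05 and p ≤ 0.01. D marks death of one or more mice.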
# [2] = test system: Mus musculus; test: Effect of compound on total white blood cell count in BDG1 male mice, after intraperitoneal administration at a dose of 5.03 mg/kg on day 7; type: functional; method in brief: as §1
# [3] = test system: Mus musculus; test: Effect of compound on total white blood cell count in BDG1 male mice, after intraperitoneal administration at a dose of 5.03 mg/kg on day 3; type: functional; method in brief: as §1
# [4] = test system: Mus musculus; test: Effect of compound on total white blood cell count in BDG1 male mice, after intraperitoneal administration at a dose of 2.83 mg/kg on day 7; type: functional
# Method in brief: (§2)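 Single ip dose given on day 0 to BDG1 male mice over a descending dose series. Total white blood cell count is expressed as % change from untreated control on days 3, 5 and 7. Significance is flagged at p ≤ 0.05 and p ≤ 0.01.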
# [5] = test system: Mus musculus; test: Effect of compound on total white blood cell count in BDG1 male mice, after intraperitoneal administration of a compound of 2.83 mg/kg on day 3; type: functional
# [6] = test system: Mus musculus; test: Effect of compound on total white blood cell count in BDG1 male mice, after intraperitoneal administration at a dose of 3.77 mg/kg on day 3; type: functional; method in brief: as §2
# [7] = test system: Mus musculus; test: Effect of compound on total white blood cell count in BDG1 male mice, after intraperitoneal administration at a dose of 3.77 mg/kg on day 5; type: functional; method in brief: as §2
# [8] = test system: Mus musculus; test: Effect of compound on total white blood cell count in BDG1 male mice, after intraperitoneal administration at a dose of 3.77 mg/kg on day 7; type: functional; method in brief: as §2
# [9] = test system: Mus musculus; test: Effect of compound on total white blood cell count in BDG1 male mice, after intraperitoneal administration at a dose of 6.7 mg/kg on day 3; type: functional; method in brief: as §1
# [10] = test system: Mus musculus; test: Effect of compound on total white blood cell count in BDG1 male mice, after intraperitoneal administration at a dose of 6.7 mg/kg on day 5; type: functional; method in brief: as §1
# [11] = test system: Mus musculus; test: Effect of compound on total white blood cell count in BDG1 male mice, after intraperitoneal administration at a dose of 6.7 mg/kg on day 7; type: functional; method in brief: as §1
# [12] = test system: Mus musculus; test: Effect of compound on total white blood cell count in BDG1 male mice, after intraperitoneal administration at a dose of 2.83 mg/kg on day 5; type: functional; method in brief: as §2
# [13] = test system: Mus musculus; test: Minimum effective dose that show activity against P-388 murine leukemia cells in CDF1 female mice, after intraperitoneal administration (optimal dose is 3.2 mg/kg); type: functional; details: P388, ip, read-out: MED
# Method in brief: (§3)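 10⁶ P-388 ascites cells implanted ip in CDF₁ female mice. Six mice per dose, 10 saline-injected controls, and a concurrent mitomycin C reference group. %T/C = median survival time of treated/control × 100. MED is the lowest dose giving %T/C > 125. Therapeutic ratio = optimal dose/MED.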
# [14] = test system: Mus musculus; test: Antitumor activity against P-388 murine leukemia cells in CDF1 female mice after intraperitoneal administration at the specified optimal dose of 3.2 mg/kg; type: functional
# [15] = Therapeutic ratio is expressed as ratio of optimal dose and minimum effective dose; type: ADME; details: mouse; read-out: TR; method in brief: as §3
# [16] = species on record: Mus musculus; test: Degree of leukopenia produced by compound is assessed form Percent change in white cells on days 5; type: functional
# Method in brief: (§4)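 BDG₁ male mice received a single ip dose on day 0. The dose series topped out at the LD₅₀ level, or at twice the optimal dose for some agents. Total white blood cell count was taken on days 3, 5 and 7 and expressed as % change from untreated controls. Significance was set at p ≤ 0.05 or p ≤ 0.01.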
# [17] = species on record: Mus musculus; test: Half-wave potential produced by the compound at their optimal dose; type: functional; design: unit not given here
# [18] = test system: Mus musculus; test: Effect of compound on total white blood cell count in BDG1 male mice, after intraperitoneal administration at a dose of 9.8 mg/kg on day 7; type: functional; method in brief: as §1
# [19] = test system: Mus musculus; test: Effect of compound on total white blood cell count in BDG1 male mice, after intraperitoneal administration at a dose of 5.5 mg/kg on day 3; type: functional; method in brief: as §1
# [20] = test system: Mus musculus; test: Effect of compound on total white blood cell count in BDG1 male mice, after intraperitoneal administration at a dose of 5.5 mg/kg on day 5; type: functional; method in brief: as §1
# [21] = test system: Mus musculus; test: Effect of compound on total white blood cell count in BDG1 male mice, after intraperitoneal administration at a dose of 5.5 mg/kg on day 7; type: functional; method in brief: as §1
# [22] = test system: Mus musculus; test: Effect of compound on total white blood cell count in BDG1 male mice, after intraperitoneal administration at a dose of 7.4 mg/kg on day 5; type: functional; method in brief: as §1
# [23] = test system: Mus musculus; test: Effect of compound on total white blood cell count in BDG1 male mice, after intraperitoneal administration at a dose of 7.4 mg/kg on day 7; type: functional; method in brief: as §1
# [24] = test system: Mus musculus; test: Effect of compound on total white blood cell count in BDG1 male mice, after intraperitoneal administration at a dose of 9.8 mg/kg on day 3; type: functional; method in brief: as §1
# [25] = test system: Mus musculus; test: Effect of compound on total white blood cell count in BDG1 male mice, after intraperitoneal administration at a dose of 9.8 mg/kg on day 5; type: functional; method in brief: as §1
# [26] = test system: Mus musculus; test: Effect of compound on total white blood cell count in BDG1 male mice, after intraperitoneal administration at a dose of 7.4 mg/kg on day 3; type: functional; method in brief: as §1
# [27] = test system: Mus musculus; test: Effect of compound on total white blood cell count in BDG1 male mice, after intraperitoneal administration at a dose of 1.27 mg/kg on day 7; type: functional; method in brief: as §4
# [28] = test system: Mus musculus; test: Effect of compound on total white blood cell count in BDG1 male mice, after intraperitoneal administration at a dose of 1.27 mg/kg on day 3; type: functional; method in brief: as §4
# [29] = test system: Mus musculus; test: Effect of compound on total white blood cell count in BDG1 male mice, after intraperitoneal administration at a dose of 1.69 mg/kg on day 3; type: functional; method in brief: as §4
# [30] = test system: Mus musculus; test: Effect of compound on total white blood cell count in BDG1 male mice, after intraperitoneal administration at a dose of 1.69 mg/kg on day 7; type: functional; method in brief: as §4
# [31] = test system: Mus musculus; test: Effect of compound on total white blood cell count in BDG1 male mice, after intraperitoneal administration at a dose of 1.69 mg/kg on day 5; type: functional; method in brief: as §4
# [32] = species on record: Mus musculus; test: Degree of leukopenia produced by compound is assessed form Percent change in white cells on day 3; type: functional; method in brief: as §4
# [33] = test system: Mus musculus; test: Effect of compound on total white blood cell count in BDG1 male mice, after intraperitoneal administration at a dose of 2.25 mg/kg on day 7; type: functional; method in brief: as §2
# [34] = test system: Mus musculus; test: Effect of compound on total white blood cell count in BDG1 male mice, after intraperitoneal administration at a dose of 2.25 mg/kg on day 3; type: functional; method in brief: as §2
# [35] = test system: Mus musculus; test: Effect of compound on total white blood cell count in BDG1 male mice, after intraperitoneal administration at a dose of 2.25 mg/kg on day 5; type: functional; method in brief: as §2
# [36] = test system: Mus musculus; test: Effect of compound on total white blood cell count in BDG1 male mice, after intraperitoneal administration at a dose of 1.27 mg/kg on day 5; type: functional; method in brief: as §4
# [37] = test system: Mus musculus; test: Effect of compound on total white blood cell count in BDG1 male mice, after intraperitoneal administration at a dose of 3 mg/kg on day 3; type: functional; method in brief: as §2
# [38] = test system: Mus musculus; test: Effect of compound on total white blood cell count in BDG1 male mice, after intraperitoneal administration at a dose of 3 mg/kg on day 5; type: functional; method in brief: as §2
# [39] = test system: Mus musculus; test: Effect of compound on total white blood cell count in BDG1 male mice, after intraperitoneal administration at a dose of 3 mg/kg on day 7; type: functional; method in brief: as §2
# [40] = test system: Mus musculus; test: Effect of compound on total white blood cell count in BDG1 male mice, after intraperitoneal administration at a dose of 44.25 mg/kg on day 5; type: functional; method in brief: as §1
# [41] = test system: Mus musculus; test: Effect of compound on total white blood cell count in BDG1 male mice, after intraperitoneal administration at a dose of 33.18 mg/kg on day 7; type: functional; method in brief: as §2
# [42] = test system: Mus musculus; test: Effect of compound on total white blood cell count in BDG1 male mice, after intraperitoneal administration at a dose of 33.18 mg/kg on day 3; type: functional; method in brief: as §2
# [43] = test system: Mus musculus; test: Effect of compound on total white blood cell count in BDG1 male mice, after intraperitoneal administration at a dose of 33.18 mg/kg on day 5; type: functional; method in brief: as §2
# [44] = test system: Mus musculus; test: Effect of compound on total white blood cell count in BDG1 male mice, after intraperitoneal administration at a dose of 44.25 mg/kg on day 7; type: functional; method in brief: as §1
# [45] = test system: Mus musculus; test: Effect of compound on total white blood cell count in BDG1 male mice, after intraperitoneal administration at a dose of 44.25 mg/kg on day 3; type: functional; method in brief: as §1
# [46] = test system: Mus musculus; test: Effect of compound on total white blood cell count in BDG1 male mice, after intraperitoneal administration at a dose of 59.0 mg/kg on day 3; type: functional; method in brief: as §1
# [47] = test system: Mus musculus; test: Effect of compound on total white blood cell count in BDG1 male mice, after intraperitoneal administration at a dose of 59.0 mg/kg on day 5; type: functional; method in brief: as §1
# [48] = test system: Mus musculus; test: Effect of compound on total white blood cell count in BDG1 male mice, after intraperitoneal administration at a dose of 59.0 mg/kg on day 7; type: functional; method in brief: as §1
# [49] = test system: Mus musculus; test: Minimum effective dose that show activity against P-388 murine leukemia cells in CDF1 female mice, after intraperitoneal administration (optimal dose is 25.6 mg/kg); type: functional; details: P388, ip, read-out: MED; method in brief: as §3
# [50] = test system: Mus musculus; test: Antitumor activity against P-388 murine leukemia cells in CDF1 female mice after intraperitoneal administration at the specified optimal dose of 25.6 mg/kg; type: functional
smiles,measurement,setting,value
COC12[C@@H](COC(N)=O)C3=C(C(=O)C(C)=C(N4CC4C)C3=O)N1C[C@@H]1[C@H]2N1C (stereo partly drawn),Change,[1],-44%
same,Change,[2],-4%
same,Change,[3],-31%
same,Change,[4],2%
same,Change,[5],-31%
same,Change,[6],-30%
same,Change,[7],-25%
same,Change,[8],-11%
same,Change,[9],-28%
same,Change,[10],-49%
same,Change,[11],-37%
same,Change,[12],-21%
same,minimal effective dose,[13],0.4 mg/kg
same,T/C,[14],163%
same,selectivity ratio,[15],8
COC12[C@@H]3N[C@@H]3CN1C1=C(C(=O)C(Nc3cccnc3)=C(C)C1=O)[C@@H]2COC(N)=O (stereo partly drawn),Change,[16],-33%
same,E1/2,[17],-0.31
same,Change,[18],24%
same,Change,[19],-41%
same,Change,[20],-24%
same,Change,[21],-14%
same,Change,[22],-46%
same,Change,[23],-0.2%
same,Change,[24],-36%
same,Change,[25],-42%
same,minimal effective dose,[13],< 0.2 mg/kg
same,T/C,[14],211%
same,selectivity ratio,[15],> 16
same,Change,[26],-43%
COC12[C@@H]3N[C@@H]3CN1C1=C(C(=O)C(N3CC3C)=C(C)C1=O)[C@@H]2COC(N)=O (stereo partly drawn),Change,[27],18%
same,Change,[28],-16%
same,Change,[29],-24%
same,Change,[30],3%
same,Change,[31],-5%
same,Change,[32],-24%
same,Change,[33],-6%
same,Change,[34],-36%
same,Change,[35],-32%
same,E1/2,[17],-0.32
same,Change,[36],-5%
same,Change,[37],-37%
same,Change,[38],-39%
same,Change,[39],-12%
same,minimal effective dose,[13],0.1 mg/kg
same,T/C,[14],233%
same,selectivity ratio,[15],32
C#CCNC1=C(C)C(=O)C2=C(C1=O)[C@H](COC(N)=O)C1(OC)[C@H]3[C@@H](CN21)N3C (stereo partly drawn),Change,[40],-69%
same,Change,[41],-49%
same,Change,[42],-64%
same,Change,[43],-66%
same,Change,[44],-67%
same,Change,[45],-74%
same,Change,[46],-80%
same,Change,[47],-84%
same,Change,[48],-77%
same,minimal effective dose,[49],1.6 mg/kg
same,T/C,[50],300%
same,selectivity ratio,[15],16
